Results on 17 compounds are retold here after ChEMBL document CHEMBL1649190, “Identification and characterization of mefloquine efficacy against JC virus in vitro” (Antimicrob Agents Chemother, 2009).

Counter-ions that a name gives are not always drawn.

The subject of data set [1] is JC polyomavirus. Description: microbe, parasite or virus in culture. The class given is functional, cell-based. To be noted: M1/SVEdelta, SVG-A, 72 h.
Data set [2] can be described thus: in vitro. The conditions noted are these: human.
A short description of data set [3]: in vitro. To be noted: human. This is another data set of the same source.
Another data set relates to Plasma. Description: Drug concentration in human plasma. It counts as ADME, cell-free. To be noted: read-out: Drug uptake.
Data set [4] is described as follows: Lipophilicity, log P of the compound. It counts as physicochemical. To be noted: octanol/water.
Data set [5] relates to JC polyomavirus. Description: Antiviral activity against JC polyomavirus Mad4 infected in human SVG-A cells assessed as inhibition of viral replication after 3 days. The class given is functional, cell-based. To be noted: 72 h. The essentials:
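SVG-A cells (2,000/well) in MEM with 2% heat-inactivated FBS and 4 mM L-glutamine were exposed to JCV(Mad4) plus compound over a concentration range for 60 min at 37°C. Drug-containing medium was then added. Cells were fixed, then stained for VP1 (PAb597) and DAPI and imaged. Infection rate was % VP1+/DAPI+ cells; inhibition was scaled to infected and uninfected controls. EC50 came from a sigmoid fit, n = 5.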

Data set [6] deals with JC polyomavirus. Put plainly: Antiviral activity against JC polyomavirus Mad1 infected in human PHFG cells assessed as inhibition of viral replication after 7 to 10 days.
In data set [7] the test system is JC polyomavirus. Put plainly: Antiviral activity against JC polyomavirus M1/SVEdelta infected in human SVG-A cells assessed as inhibition of viral replication after 3 days. To be noted: 72 h.
Setting [8] is: SVG-A cells infected with JC polyomavirus M1/SVEdelta.

The term EC50 denotes the concentration needed to bring the measured effect to its halfway point. A high value points to a need for much substance. Turning to `O[C@H](c1cc(C(F)(F)F)nc2c(C(F)(F)F)cccc12)[C@@H]1CCCCN1` (racemic) [(R,S)-MEFLOQUINE], in the data set with JC polyomavirus [1], the EC50 was 2.7 µM.
Regarding `O[C@@H](c1cc(C(F)(F)F)nc2c(C(F)(F)F)cccc12)[C@H]1CCCCN1` [(S,R)-MEFLOQUINE], the response in the data set on JC polyomavirus [1] was half-maximal at 4.5 µM (EC50).
On to `CC(C)c1ccc2c(c1)CC[C@H]1[C@](C)(C(N)=O)CCC[C@]21C` [DEHYDROABIETAMIDE], for which the selectivity ratio in the data set “in vitro [2]” (setting [8]) is over 2. For the same compound, the CC50 in “in vitro [3]” (SVG-A cells) was over 40 µM.
In the data set on JC polyomavirus [1], `O=C(O)Cc1ccccc1Nc1c(Cl)cccc1Cl` [DICLOFENAC SODIUM] registered an EC50 of 8.3 µM. The concentration in the data set on Plasma is 8 µM. In “in vitro [2]” (setting [8]), the selectivity ratio was over 2. Moreover, in the data set “in vitro [3]” (SVG-A cells), the CC50 came to 30.5 µM.
`COc1cc(C)c(C(=O)Oc2cc(C)c(C(=O)O)c(O)c2C)c(OC)c1C` [DIFFRACTAIC ACID] showed an EC50 with JC polyomavirus [1] of 14.4 µM. Besides, the selectivity ratio in “in vitro [2]” (setting [8]) was over 2. The CC50 in the data set “in vitro [3]” (SVG-A cells) is over 40 µM.
For `COc1ccc([C@@H]2Sc3ccccc3N(CCN(C)C)C(=O)[C@@H]2OC(C)=O)cc1` [DILTIAZEM HYDROCHLORIDE], the midpoint of the response in the data set with JC polyomavirus [1], the EC50, lay at 8.5 µM. In addition, the concentration in the data set with Plasma turned out to be 0.5 µM. This compound came in with a CC50 in the data set “in vitro [3]” (SVG-A cells) of over 40 µM.
`O=C(O)c1ccccc1Nc1cccc(C(F)(F)F)c1` [FLUFENAMIC ACID] registered an EC50 with JC polyomavirus [1] of 11 µM. Further, the selectivity ratio in “in vitro [2]” (setting [8]) is over 3.
`Cc1c(Nc2ncccc2C(=O)O)cccc1C(F)(F)F` [FLUNIXIN MEGLUMINE] yielded an EC50 in the data set on JC polyomavirus [1] of 14.5 µM. For the same compound, the selectivity ratio in the data set “in vitro [2]” (setting [8]) was over 2. Moreover, the CC50 in “in vitro [3]” (SVG-A cells) is over 40 µM.
Consider `CC(=O)O[C@H]1C[C@@]2(C)[C@@H](C[C@@H](O)[C@H]3[C@@]4(C)CC[C@@H](O)[C@@H](C)[C@@H]4CC[C@@]32C)/C1=C(\CCC=C(C)C)C(=O)O` [FUSIDIC ACID], for which, in the data set on JC polyomavirus [1], the concentration for a half-maximal effect (EC50) was 8.6 µM. Further, the concentration with Plasma was 19 µM. The selectivity ratio in “in vitro [2]” (setting [8]) was over 2. The CC50 in the data set “in vitro [3]” (SVG-A cells) is over 40 µM.
Take `Cc1nccc2c1[nH]c1ccccc12` [HARMAN]: in the data set with JC polyomavirus [1], the response was half-maximal at 14.4 µM (EC50). The selectivity ratio in “in vitro [2]” (setting [8]) is over 2. This compound also came in with a CC50 in “in vitro [3]” (SVG-A cells) of over 40 µM.
As for `CC1=C(/C=C/C(C)=C/C=C/C(C)=C\C(=O)O)C(C)(C)CCC1` [ISOTRETINOIN], the EC50 in the data set with JC polyomavirus [1] was determined as 4.4 µM. In addition, the concentration in the data set on Plasma turned out to be 24 µM. In the data set “in vitro [2]” (svg-a), the selectivity ratio is over 2. The same compound returned a CC50 in “in vitro [3]” (SVG-A cells) of over 40 µM.
`Cc1cccc(Nc2ccccc2C(=O)O)c1C` [MEFENAMIC ACID] registered a half-maximal effective concentration (EC50) in the data set with JC polyomavirus [1] of 10.9 µM. Also, the concentration with Plasma turned out to be 40 µM. In the data set “in vitro [2]” (setting [8]), the selectivity ratio is over 2. This compound had a CC50 in the data set “in vitro [3]” (SVG-A cells) of over 40 µM.
The IC50 is the midpoint of a concentration-inhibition curve. By logP is commonly meant the decadic logarithm of the partition coefficient of the neutral form, usually between octanol and water. Lower therefore signals lower lipophilicity. Take `OC(c1cc(C(F)(F)F)nc2c(C(F)(F)F)cccc12)C1CCCCN1` (configuration not stated) [MEFLOQUINE]: the EC50 with JC polyomavirus [1] stood at 4 µM. The IC50 amounted to 3.9 µM in the data set with JC polyomavirus [1], 4 µM in the data set on JC polyomavirus [5], 5 µM in the data set on JC polyomavirus [6] and 4 µM in the data set on JC polyomavirus [7]. Further, the concentration in the data set with Plasma amounted to 6 µM. In data set [4], the logP was 2.47. Besides, in the data set “in vitro [2]” (svg-a), the selectivity ratio was over 2. The compound also displayed a CC50 in “in vitro [3]” (svg-a) of 16.1 µM.
In the case of `Clc1ccc(COC(Cn2ccnc2)c2ccc(Cl)cc2Cl)c(Cl)c1` (configuration not stated) [MICONAZOLE NITRATE], the CC50 in the data set “in vitro [3]” (svg-a) is 22.9 µM.
The compound `CCC(=O)Nc1ccc(Cl)c(Cl)c1` [PROPANIL] returned an EC50 with JC polyomavirus [1] of 7.8 µM. Further, the selectivity ratio in “in vitro [2]” (setting [8]) is over 2. This compound showed a CC50 in “in vitro [3]” (SVG-A cells) of over 40 µM.
The compound `Cc1c(Cl)cccc1Nc1ccccc1C(=O)O` [TOLFENAMIC ACID] returned an EC50 in the data set on JC polyomavirus [1] of 15 µM. For the same compound, the selectivity ratio in the data set “in vitro [2]” (setting [8]) is over 3.
In the data set on JC polyomavirus [1], `O=c1c2ccccc2oc2ccccc12` [XANTHONE] registered an EC50 of 16.8 µM. The selectivity ratio in “in vitro [2]” (setting [8]) was over 2. Further, in the data set “in vitro [3]” (SVG-A cells), the CC50 is over 40 µM.
